Assay results published in ChEMBL document CHEMBL5247575 (J Med Chem, 2018).

Tested on: Klebsiella pneumoniae
Assay: Synergistic antibacterial activity against Klebsiella pneumoniae 761/1723 producing KPC-3 assessed as meropenem MIC at 8 ug/ml by broth microdilution method
Format: functional
Conditions: dose 8 µg/ml

SMILES | MIC
O=C(NNC(=O)[C@@H]1CC[C@@H]2CN1C(=O)N2OS(=O)(=O)O)[C@@H]1CCNC1 | ≤ 0.12 µg/mL

Tested on: Klebsiella pneumoniae
Assay: Synergistic antibacterial activity against Klebsiella pneumoniae 935/1884 producing KPC-3 assessed as meropenem MIC at 8 ug/ml by broth microdilution method
Format: functional
Conditions: dose 8 µg/ml

SMILES | MIC
O=C(NNC(=O)[C@@H]1CC[C@@H]2CN1C(=O)N2OS(=O)(=O)O)[C@@H]1CCNC1 | ≤ 0.12 µg/mL

Tested on: Escherichia coli
Assay: Synergistic antibacterial activity against Escherichia coli DH10B transfected with pBC SK (-) PDC-3 assessed as meropenem MIC at 4 ug/ml by broth microdilution method
Format: functional
Conditions: dose 4 µg/ml
Summary of the method: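 Broth microdilution per CLSI guidelines, using custom frozen panels. […] Each partner drug was also tested alone. MICs were run in triplicate and the modal value is reported.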

SMILES | MIC
O=C(NNC(=O)[C@@H]1CC[C@@H]2CN1C(=O)N2OS(=O)(=O)O)[C@@H]1CCNC1 | ≤ 0.12 µg/mL

Tested on: Escherichia coli
Assay: Synergistic antibacterial activity against Escherichia coli DH10B assessed as meropenem MIC at 8 ug/ml by broth microdilution method
Format: functional
Conditions: dose 8 µg/ml

SMILES | MIC
O=C(NNC(=O)[C@@H]1CC[C@@H]2CN1C(=O)N2OS(=O)(=O)O)[C@@H]1CCNC1 | ≤ 0.12 µg/mL

Tested on: Acinetobacter baumannii
Assay: Synergistic antibacterial activity against Acinetobacter baumannii PR476 producing OXA-24/40 assessed as cefepime MIC at 4 ug/ml by broth microdilution method
Format: functional
Conditions: dose 4 µg/ml

SMILES | MIC
O=C(NNC(=O)[C@@H]1CC[C@@H]2CN1C(=O)N2OS(=O)(=O)O)[C@@H]1CCNC1 | 1 µg/mL

Tested on: Pseudomonas aeruginosa
Assay: Synergistic antibacterial activity against Pseudomonas aeruginosa 715 assessed as meropenem MIC at 8 ug/ml by broth microdilution method
Format: functional
Conditions: dose 8 µg/ml

SMILES | MIC
O=C(NNC(=O)[C@@H]1CC[C@@H]2CN1C(=O)N2OS(=O)(=O)O)[C@@H]1CCNC1 | 0.5 µg/mL

Tested on: Escherichia coli
Assay: Synergistic antibacterial activity against Escherichia coli DH10B assessed as cefepime MIC at 8 ug/ml by broth microdilution method
Format: functional
Conditions: dose 8 µg/ml

SMILES | MIC
O=C(NNC(=O)[C@@H]1CC[C@@H]2CN1C(=O)N2OS(=O)(=O)O)[C@@H]1CCNC1 | ≤ 0.12 µg/mL

Tested on: Acinetobacter baumannii
Assay: Synergistic antibacterial activity against Acinetobacter baumannii PR319 producing OXA-23/24/40 assessed as cefepime MIC at 8 ug/ml by broth microdilution method
Format: functional
Conditions: dose 8 µg/ml

SMILES | MIC
O=C(NNC(=O)[C@@H]1CC[C@@H]2CN1C(=O)N2OS(=O)(=O)O)[C@@H]1CCNC1 | > 16 µg/mL

Tested on: Klebsiella pneumoniae
Assay: Synergistic antibacterial activity against Klebsiella pneumoniae 761/1723 producing KPC-3 assessed as meropenem MIC at 4 ug/ml by broth microdilution method
Format: functional
Conditions: dose 4 µg/ml

SMILES | MIC
O=C(NNC(=O)[C@@H]1CC[C@@H]2CN1C(=O)N2OS(=O)(=O)O)[C@@H]1CCNC1 | ≤ 0.12 µg/mL

Tested on: Klebsiella pneumoniae
Assay: Synergistic antibacterial activity against Klebsiella pneumoniae jefferson 1775 producing OXA-48 assessed as cefepime MIC at 4 ug/ml by broth microdilution method
Format: functional
Conditions: dose 4 µg/ml

SMILES | MIC
O=C(NNC(=O)[C@@H]1CC[C@@H]2CN1C(=O)N2OS(=O)(=O)O)[C@@H]1CCNC1 | ≤ 0.12 µg/mL

Tested on: Acinetobacter baumannii
Assay: Synergistic antibacterial activity against Acinetobacter baumannii PR359 producing OXA-23 assessed as cefepime MIC at 4 ug/ml by broth microdilution method
Format: functional
Conditions: dose 4 µg/ml

SMILES | MIC
O=C(NNC(=O)[C@@H]1CC[C@@H]2CN1C(=O)N2OS(=O)(=O)O)[C@@H]1CCNC1 | 8 µg/mL

Tested on: Acinetobacter baumannii
Assay: Synergistic antibacterial activity against ADC deleted Acinetobacter baumannii assessed as meropenem MIC at 4 ug/ml by broth microdilution method
Format: functional
Conditions: dose 4 µg/ml

SMILES | MIC
O=C(NNC(=O)[C@@H]1CC[C@@H]2CN1C(=O)N2OS(=O)(=O)O)[C@@H]1CCNC1 | > 16 µg/mL

Tested on: Bacteria
Assay: Inhibition of bacteria PDC-3 assessed as second order rate constant K2/K using nitrocefin as substrate
Conditions: not given

SMILES | K
O=C(NNC(=O)[C@@H]1CC[C@@H]2CN1C(=O)N2OS(=O)(=O)O)[C@@H]1CCNC1 | 6.3 10^5/M/s

Tested on: Acinetobacter baumannii
Assay: Synergistic antibacterial activity against Acinetobacter baumannii PR476 producing OXA-24/40 assessed as meropenem MIC at 8 ug/ml by broth microdilution method
Format: functional
Conditions: dose 8 µg/ml

SMILES | MIC
O=C(NNC(=O)[C@@H]1CC[C@@H]2CN1C(=O)N2OS(=O)(=O)O)[C@@H]1CCNC1 | 0.25 µg/mL

Tested on: Acinetobacter baumannii
Assay: Synergistic antibacterial activity against Acinetobacter baumannii PR420 producing OXA-23/24/40 assessed as cefepime MIC at 8 ug/ml by broth microdilution method
Format: functional
Conditions: dose 8 µg/ml

SMILES | MIC
O=C(NNC(=O)[C@@H]1CC[C@@H]2CN1C(=O)N2OS(=O)(=O)O)[C@@H]1CCNC1 | > 16 µg/mL

Tested on: Acinetobacter baumannii
Assay: Synergistic antibacterial activity against Acinetobacter baumannii PR323 producing OXA-24/40 assessed as cefepime MIC at 4 ug/ml by broth microdilution method
Format: functional
Conditions: dose 4 µg/ml

SMILES | MIC
O=C(NNC(=O)[C@@H]1CC[C@@H]2CN1C(=O)N2OS(=O)(=O)O)[C@@H]1CCNC1 | 4 µg/mL

Tested on: Klebsiella pneumoniae
Assay: Synergistic antibacterial activity against Klebsiella pneumoniae CAV 1543 producing OXA-48 assessed as cefepime MIC at 4 ug/ml by broth microdilution method
Format: functional
Conditions: dose 4 µg/ml

SMILES | MIC
O=C(NNC(=O)[C@@H]1CC[C@@H]2CN1C(=O)N2OS(=O)(=O)O)[C@@H]1CCNC1 | ≤ 0.12 µg/mL

Tested on: Pseudomonas aeruginosa
Assay: Synergistic antibacterial activity against Pseudomonas aeruginosa CL232 assessed as meropenem MIC at 4 ug/ml by broth microdilution method
Format: functional
Conditions: dose 4 µg/ml

SMILES | MIC
O=C(NNC(=O)[C@@H]1CC[C@@H]2CN1C(=O)N2OS(=O)(=O)O)[C@@H]1CCNC1 | > 16 µg/mL

Tested on: Escherichia coli
Assay: Synergistic antibacterial activity against Escherichia coli DH10B assessed as cefepime MIC at 4 ug/ml by broth microdilution method
Format: functional
Conditions: dose 4 µg/ml

SMILES | MIC
O=C(NNC(=O)[C@@H]1CC[C@@H]2CN1C(=O)N2OS(=O)(=O)O)[C@@H]1CCNC1 | ≤ 0.12 µg/mL
